Consider 2 compounds from ChEMBL document CHEMBL4840316, “Structure-based screening for the discovery of 1,2,4-oxadiazoles as promising hits for the development of new anti-inflammatory agents interfering with eicosanoid biosynthesis pathways” (Eur J Med Chem, 2021).

Activity calls are given as the source filed them. The calls are words filed in the database; no cut-off is given here.

For assay [1], the system named is Mus musculus. The assay is described as follows: Antiinflammatory activity in zymosan-induced CD-1 mouse peritonitis model assessed as reduction in zymosan-induced IL-1beta level in peritoneal exudate at 10 mg/kg, ip treated with compound for 30 mins after 4 hrs zymosan stimulation by ELISA. The assay is classed as functional, organism-based. Summed up: (§1)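 Male CD-1 mice (10–14 wk, 25–30 g), n = 6/group. Zymosan A (500 mg/kg in PBS, boiled) given i.p.; test compound (0.1–10 mg/kg in DMSO/saline 1:3) i.p. 30 min later. Exudates collected by 2 mL PBS lavage at 4 or 24 h. Cells spun at 4 °C and cytokines in supernatant measured by sandwich ELISA at 450 nm. Values normalized to exudate levels, mean ± S.D.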

Assay [2] concerns Mus musculus. Kind of assay: Effect on IL-6 level in zymosan-induced CD-1 mouse peritonitis model in peritoneal exudate at 10 mg/kg, ip treated with compound for 30 mins after 4 to 24 hrs zymosan stimulation by ELISA. In kind it is functional, organism-based. Summed up:
as §1

Assay [3] concerns Mus musculus. Kind of assay: Effect on IL-10 level in zymosan-induced CD-1 mouse peritonitis model in peritoneal exudate at 10 mg/kg, ip treated with compound for 30 mins after 4 to 24 hrs zymosan stimulation by ELISA. In kind it is functional, organism-based. Summed up: as §1
The next assay has as its target T1, Prostaglandin E synthase (Homo sapiens, UniProt O14684).
T1 sequence (O14684 whole entry): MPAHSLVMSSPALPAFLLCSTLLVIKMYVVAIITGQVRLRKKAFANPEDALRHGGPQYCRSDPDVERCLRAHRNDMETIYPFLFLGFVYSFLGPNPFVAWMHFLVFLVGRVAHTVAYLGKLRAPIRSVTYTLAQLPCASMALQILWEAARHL
The assay is described as follows: Inhibition of mPGES-1 obtained from IL-beta stimulated human A549 cells microsomes assessed as residual activity by measuring conversion of PGH2 to PGE2 by cell-free RP-HPLC method. Details: species or system Microsome. Summed up:
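Microsomes from A549 cells stimulated with IL-1β (1 ng/ml) for 48 h. Diluted in 0.1 M potassium phosphate pH 7.4 with 2.5 mM glutathione. Pre-incubated 15 min on ice with compound (single 10 µM, or 0.03–10 µM for the curve) or 1% DMSO. 20 µM PGH2 added for 1 min; stopped with FeCl3/citric acid containing 11β-PGE2 standard. PGE2 measured by SPE and RP-HPLC. n = 3.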

The subject of assay [4] is Mus musculus. The assay is described as follows: Antiinflammatory activity in zymosan-induced CD-1 mouse peritonitis model assessed as reduction in zymosan-induced IL-1beta level in peritoneal exudate at 10 mg/kg, ip treated with compound for 30 mins after 24 hrs zymosan stimulation by ELISA. In kind it is functional, organism-based. Summed up:
as §1

Assay [5] concerns Mus musculus. The assay is described as follows: Antiinflammatory activity in zymosan-induced CD-1 mouse peritonitis model assessed as reduction in zymosan-induced TNF-alpha level in peritoneal exudate at 10 mg/kg, ip treated with compound for 30 mins after 4 hrs zymosan stimulation by ELISA. In kind it is functional, organism-based. Summed up:
as §1

The subject of assay [6] is Mus musculus. Kind of assay: Antiinflammatory activity in zymosan-induced CD-1 mouse peritonitis model assessed as reduction in zymosan-induced neutrophil recruitment at 1 mg/kg, ip treated with compound for 30 mins after 4 hrs zymosan stimulation by ELISA. In kind it is functional, organism-based. Summed up: (§2)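 Male CD-1 mice (10–14 wk, 25–30 g), n = 6/group, injected i.p. with boiled zymosan A (500 mg/kg in PBS). Compound (0.1–10 mg/kg, DMSO/saline 1:3) given i.p. 30 min afterwards. Peritoneal lavage with 2 mL PBS at 4 or 24 h. Total leukocytes counted by automated counter with trypan blue, normalized to exudate. Mean ± S.D.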

Assay [7] concerns Mus musculus. Kind of assay: Antiinflammatory activity in zymosan-induced CD-1 mouse peritonitis model assessed as reduction in zymosan-induced neutrophil recruitment at 10 mg/kg, ip treated with compound for 30 mins after 4 hrs zymosan stimulation by ELISA. In kind it is functional, organism-based. Summed up: as §2
Assay [8] relates to Mus musculus. The assay is described as follows: Antiinflammatory activity in zymosan-induced CD-1 mouse peritonitis model assessed as reduction in zymosan-induced TNF-alpha level in peritoneal exudate at 10 mg/kg, ip treated with compound for 30 mins after 24 hrs zymosan stimulation by ELISA. The assay is classed as functional, organism-based. Summed up:
as §1

For assay [9], the target named is T2, Prostaglandin G/H synthase 1 (Ovis aries) (UniProt P05979).
T2 sequence (whole entry): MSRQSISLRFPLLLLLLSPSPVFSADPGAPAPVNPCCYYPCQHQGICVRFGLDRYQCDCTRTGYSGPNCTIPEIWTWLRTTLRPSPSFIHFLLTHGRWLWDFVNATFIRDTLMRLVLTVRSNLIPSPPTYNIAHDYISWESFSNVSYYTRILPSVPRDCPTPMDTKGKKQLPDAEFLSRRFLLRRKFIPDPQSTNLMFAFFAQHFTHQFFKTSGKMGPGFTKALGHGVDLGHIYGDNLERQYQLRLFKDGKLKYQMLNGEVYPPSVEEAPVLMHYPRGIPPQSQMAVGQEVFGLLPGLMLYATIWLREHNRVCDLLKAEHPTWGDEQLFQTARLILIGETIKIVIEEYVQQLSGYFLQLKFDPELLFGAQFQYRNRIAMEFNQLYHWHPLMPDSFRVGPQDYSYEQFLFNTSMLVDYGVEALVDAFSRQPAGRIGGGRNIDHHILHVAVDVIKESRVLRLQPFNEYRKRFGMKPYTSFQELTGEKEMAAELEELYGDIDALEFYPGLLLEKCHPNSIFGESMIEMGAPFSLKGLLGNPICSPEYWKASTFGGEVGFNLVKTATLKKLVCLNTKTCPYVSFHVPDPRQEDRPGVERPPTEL
Kind of assay: Inhibition of ovine COX-1 assessed as residual activity at 10 uM using arachidonic acid as substrate preincubated for 5 mins followed by substrate addition and measured after 5 mins by RP-HPLC method relative to control. A digest of the protocol:
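Ovine COX-1 (50 U/mL) or human recombinant COX-2 (20 U/mL) in 100 mM Tris pH 8 with 5 mM glutathione, 100 µM EDTA and 5 µM hemoglobin. Pre-incubated with compound or 0.1% DMSO for 5 min at room temperature, then 1 min at 37 °C. Started with AA (5 µM for COX-1, 2 µM for COX-2), run 5 min at 37 °C. 12-HHT measured by RP-HPLC.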

On to `Oc1c(F)c(F)cc(-c2nc(-c3ccc(-c4ccsc4)cc3)no2)c1F`, for which the outcome in the assay with Mus musculus [1], with Mus musculus [4], in the assay on Mus musculus [5], in the assay with Mus musculus [6], with Mus musculus [7] and in the assay with Mus musculus [8] was Active. Further, the outcome with Mus musculus [2] and in the assay with Mus musculus [3] was inactive. Besides, the IC50 on Prostaglandin E synthase came out at 3.6 µM.
As for `Oc1cccc(CCc2nc(-c3ccc(-c4ccsc4)cc3)no2)c1`, the Activity in assay [9] worked out at 47.7%.
